The list is not random: actives were taken first. Their share in the collection is about 4.6%.
OX1R antag-1: OX1R (HCRTR1) antagonists, primary screen, fluorescence, CHO/OX1R cells, Fluo-8 calcium, orexin A; 330,000 tested, 0.43% active; AID 434989, 2010; Fluo-8 calcium fluorescence; inhibition, % at 5 µM;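 active = inhibition above its plate's threshold, mean inhibition of all tested compounds on the plate plus 3 SD, cut at about 37% in these data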;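 also: 0% = orexin A challenge wells and 100% = SB-334867-A antagonist wells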
Target sequence (O43613 whole entry, looked up): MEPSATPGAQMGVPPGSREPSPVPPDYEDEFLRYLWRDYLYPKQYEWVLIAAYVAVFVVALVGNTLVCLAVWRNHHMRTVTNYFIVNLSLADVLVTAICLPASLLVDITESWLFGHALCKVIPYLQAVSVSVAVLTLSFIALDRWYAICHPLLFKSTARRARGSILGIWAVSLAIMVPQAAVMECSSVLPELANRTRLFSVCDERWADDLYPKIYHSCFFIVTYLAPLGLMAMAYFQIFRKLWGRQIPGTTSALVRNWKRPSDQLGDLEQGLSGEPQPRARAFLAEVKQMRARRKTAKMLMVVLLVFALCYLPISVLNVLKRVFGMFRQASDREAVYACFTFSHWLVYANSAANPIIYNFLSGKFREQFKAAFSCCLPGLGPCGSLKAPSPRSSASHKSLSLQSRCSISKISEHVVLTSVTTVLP
OX1R antag-2: antagonists of human orexin 1 receptor (OX1R). OX1R-expressing cells, FRET antagonist read-out. inhibition, % at 6.6 µM. 330,000 tested, 1.8% active. AID 485270, 2010; in the data active = inhibition mostly above about 38%, no sharp cut-off; inactive = mostly below about 40%;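 also: 0% = agonist challenge alone and 100% = reference antagonist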
CHO parental Ca: ATP-evoked calcium signal inhibitors, parental CHO, primary screen, counter-screen for OX1R antagonist project, cell-based, fluorescence, Fluo-8 calcium dye | parental CHO-K1, ATP-induced calcium, Fluo-8 fluorescence | inhibition, % at 5.6 µM | 330,000 tested, 0.63% active | AID 463079, 2010;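 active = inhibition above that plate's mean sample inhibition plus 3 SD, cut at about 26% in these data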;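 also: 0% = ATP-challenged DMSO wells and 100% = DMSO wells without ATP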
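Assay system: parental CHO cells; Read-out basis: percent inhibition of ATP-evoked calcium rise, normalized to controls; Benchmarks: ATP and no-ATP DMSO wells; Compound dosing: single nominal dose of 5.6 µM per compound; Signal: Fluo-8 calcium dye fluorescence; Also added: ATP as calcium-mobilizing challenge; Repeats: singlicate.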
TAAR1 ag: human TAAR1 agonists, primary screen, Fluo-8 calcium fluorescence, CHO RD-HGA16 cells; vehicle wells 0%, saturating PEA agonist 100%; activation, % at 3 µM; 360,000 tested, 0.99% active;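 active = activation above the mean activation of all test compounds in the run plus 3 SD, cut at about 38% in these data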
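System: CHO-derived RD-HGA16 cells with stable Gα16 and human TAAR1 / Times: 17-24 h plating, Fluo-8 75 min 37 °C, 30 min RT / Technique: calcium-sensitive Fluo-8 signal, excitation 470-495, emission 515-575 nm / Measure: % activation relative to PEA EC100 response / Benchmarks: DMSO and PEA EC100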
TAAR1 antag: human TAAR1 antagonists, primary screen, Fluo-8 calcium fluorescence, CHO RD-HGA16 cells. antagonist. inhibition, % at 3 µM. 360,000 tested, 1.5% active. AID 624466, 2012;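 active = inhibition above a per-plate cutoff, the mean inhibition of test compounds on that plate plus 3 SD, cut at about 49% in these data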;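 also: 0% = DMSO plus EC80 beta-PEA response and 100% = DMSO alone without agonist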
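Material: RD-HGA16 CHO cells with stable hTAAR1 and Gα16; Dosing: single nominal final test compound concentration of 3 µM; Schedule: seeding 17-24 h prior, 75-min 37 °C, 30-min RT dye loading; Detection: kinetic Fluo-8 calcium fluorescence measurement; Measure: % inhibition from peak post-agonist over basal fluorescence ratio; Benchmarks: vehicle and agonist controls.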
GPR7 antagonist: GPR7 receptor antagonists, primary screen, cell-based, fluorescence, single concentration; Neuropeptides B/W receptor type 1 (Homo sapiens), P48145; GPR7-expressing cells, fluorescence antagonist assay; inhibition, % at 4.4 µM; 290,000 tested, 1.1% active; in the data active = inhibition above about 16%, passing the limit was not always enough;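 also: cells stimulated with the agonist NPW; 0% = agonist with vehicle and 100% = vehicle without agonist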
OX1R HTRF confirm: OX1R (HCRTR1) antagonists, confirmation, cell-based, HTRF | shares compounds with OX1R antag-2 | OX1R-expressing cells, HTRF antagonist assay | inhibition, % at 6.6 µM | 1,800 tested, 49% active | AID 492964, 2010; in the data active = inhibition above about 55%;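 also: CHO cells expressing OX1R stimulated with orexin A at about EC80; 0% = agonist challenge alone and 100% = reference antagonist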
CHO-K1 HTRF cnt: signal inhibition in parental CHO-K1 cells, counter-screen for OX1R antagonist project, cell-based, HTRF. inhibition, % at 6.6 µM. AID 493232, 2011. 1,800 tested, 48% active. HTRF counterscreen. shares compounds with OX1R antag-2; in the data active = inhibition above about 17%;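 also: 0% = agonist challenge with vehicle and 100% = vehicle alone without agonist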
* marks the source's active call; other numbers are inactive results.

For N#CC1=C(N)Oc2c(ccc3cccnc23)C1c1cccnc1 (stereo not drawn) the results were OX1R antag-1 -31.1, OX1R antag-2 96.1*, CHO parental Ca -20.0, TAAR1 ag 8.5, TAAR1 antag -0.6, GPR7 antagonist -9.3, OX1R HTRF confirm 24.4 and CHO-K1 HTRF cnt 8.3.
Screening COc1ccc(N2C(=O)C(CC(=O)Nc3ccccc3)N(CCc3ccc(OC)c(OC)c3)C2=O)cc1 (stereo not drawn) returned OX1R antag-1 -26.2, OX1R antag-2 7.2, CHO parental Ca -19.9, TAAR1 ag 4.7, TAAR1 antag 8.0 and GPR7 antagonist -1.0.
For CC1=NN(C(N)=S)C(=O)C1N=Nc1ccc(O)cc1 (stereo not drawn) the results were TAAR1 ag 1.9, TAAR1 antag 4.6 and GPR7 antagonist -0.3.
`COc1cc2nc(/C=C/c3cc(OC)c(OC)c(OC)c3)sc2cc1SC` gave OX1R antag-1 24.2, OX1R antag-2 79.4*, CHO parental Ca -38.9, TAAR1 ag -0.3, TAAR1 antag -10.5, GPR7 antagonist -8.4, OX1R HTRF confirm 84.1* and CHO-K1 HTRF cnt 9.6.
For O=C(NCc1cccnc1)C1CCCN(S(=O)(=O)c2cccc3nsnc23)C1 (stereo not drawn) the results were OX1R antag-1 -12.2, OX1R antag-2 89.2*, CHO parental Ca -7.5, TAAR1 ag 1.5, TAAR1 antag 6.1, GPR7 antagonist -9.8, OX1R HTRF confirm 45.7 and CHO-K1 HTRF cnt 32.0*.
`C=CC[C@@H](CC(=O)N(CCO)Cc1ccccc1)C(=O)N[C@@H](COC(=O)[C@H](CC=C)CC(=O)OC(C)(C)C)Cc1c[nH]c2ccccc12` gave OX1R antag-1 -10.2, OX1R antag-2 7.9, CHO parental Ca -17.8, TAAR1 ag 8.7 and TAAR1 antag 25.4.
CCCc1cc(=O)oc2c(CN3CCCC3)c(O)ccc12 was read as OX1R antag-1 -23.7, OX1R antag-2 94.4*, CHO parental Ca -14.1, TAAR1 ag -0.8, TAAR1 antag 10.0, GPR7 antagonist -3.2, OX1R HTRF confirm 14.5 and CHO-K1 HTRF cnt 1.4.
For COc1ccc(/C=N/NC(=O)Nc2cccc3nsnc23)cc1OC the results were OX1R antag-1 19.2, OX1R antag-2 82.1*, CHO parental Ca -12.9, TAAR1 ag 7.5, TAAR1 antag 9.8, GPR7 antagonist 10.4, OX1R HTRF confirm 67.2* and CHO-K1 HTRF cnt -5.5.
`O=C(NCc1ccc(F)cc1)C1CCCN1C(=O)Nc1ccccc1` (stereo not drawn) gave OX1R antag-1 -21.6, OX1R antag-2 4.4, CHO parental Ca -17.0, TAAR1 ag -1.6, TAAR1 antag -3.9 and GPR7 antagonist -11.3.
For CCOC(=O)c1cc2c(=O)n3ccccc3nc2n(CCCOC)c1=NC(=O)c1ccncc1 the results were OX1R antag-1 -9.3, OX1R antag-2 84.8*, CHO parental Ca -19.1, TAAR1 ag 12.8, TAAR1 antag 43.3, GPR7 antagonist 3.8, OX1R HTRF confirm 33.9 and CHO-K1 HTRF cnt 32.7*.
`CN1CCCCC(NC(=O)CCCl)C1=O` (stereo not drawn) gave TAAR1 ag 0.5 and TAAR1 antag -14.2.
Screening Cc1cc(C)c(NC(=O)C2CCCN2CCOC(=O)c2cccc([N+](=O)[O-])c2)c(C)c1 (stereo not drawn) returned OX1R antag-1 -6.8, OX1R antag-2 97.5*, CHO parental Ca -15.4, TAAR1 ag 4.6, TAAR1 antag -4.7, GPR7 antagonist -4.1, OX1R HTRF confirm 70.1* and CHO-K1 HTRF cnt 7.6.
COc1ccc(S(=O)(=O)N2CCCCCC2)cc1C(=O)N(C)CC(=O)Nc1ccc(Cl)c(Cl)c1 was read as OX1R antag-1 -13.2, OX1R antag-2 10.3, CHO parental Ca -11.7, TAAR1 ag 3.9 and TAAR1 antag 6.9.
Screening Cc1cc(=O)oc2c3c(cc(OCC(=O)NCc4ccncc4)c12)OC(C)(C)CC3 returned OX1R antag-1 -7.6, OX1R antag-2 22.4, CHO parental Ca -11.6, TAAR1 ag 4.6, TAAR1 antag -2.9 and GPR7 antagonist 8.9.
COc1ccc(-c2nc3cc(C)ccn3c2NC(=O)c2ccccc2OC)cc1 was read as OX1R antag-1 -24.6, OX1R antag-2 2.5, CHO parental Ca -31.0, TAAR1 ag 10.3, TAAR1 antag 37.4 and GPR7 antagonist -13.5.
O=C(Nc1ccccc1)C1CCCCN1S(=O)(=O)c1ccccc1 (stereo not drawn) was read as OX1R antag-1 11.1, OX1R antag-2 79.7*, CHO parental Ca -7.8, TAAR1 ag -0.6, TAAR1 antag -16.6, GPR7 antagonist -4.8, OX1R HTRF confirm 60.4* and CHO-K1 HTRF cnt 2.4.

Source: PubChem BioAssay (The Scripps Research Institute Molecular Screening Center)
